In brackets after ≈: the same amount, converted by molar mass. Activity calls are given as the source filed them. No cut-off for these calls is given here.
Tests used:
Staphylococcus aureus [1] = assay: Antibacterial activity against Staphylococcus aureus at 25 ug/ml incubated for 24 hrs by agar well diffusion method; assay type: functional; details: read-out: DIZ
Procedure, shortened: (§1)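 Bacteria grown in nutrient broth at 37 °C for 24 h, then subcultured at room temperature. Compounds dissolved in DMSO at 5 mg mL⁻¹ and 5–20 µL added to 6 mm wells, giving 25, 50, 75, 100 µg per well. Gentamicin was the positive control and DMSO the negative control. Plates held at 37 °C for 24 h, then inhibition zone diameter (mm) measured. Values are means of three determinations.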

Staphylococcus aureus [2] = assay: Antibacterial activity against Staphylococcus aureus at 50 ug/ml incubated for 24 hrs by agar well diffusion method; assay type: functional; details: read-out: DIZ; procedure, shortened: as §1
Staphylococcus aureus [3] = assay: Antibacterial activity against Staphylococcus aureus at 75 ug/ml incubated for 24 hrs by agar well diffusion method; assay type: functional; details: read-out: DIZ; procedure, shortened: as §1
Staphylococcus aureus [4] = assay: Antibacterial activity against Staphylococcus aureus at 100 ug/ml incubated for 24 hrs by agar well diffusion method; assay type: functional; details: read-out: DIZ; procedure, shortened: as §1
Bacillus subtilis [5] = assay: Antibacterial activity against Bacillus subtilis at 25 ug/ml incubated for 24 hrs by agar well diffusion method; assay type: functional; details: read-out: DIZ; procedure, shortened: as §1
Bacillus subtilis [6] = assay: Antibacterial activity against Bacillus subtilis at 50 ug/ml incubated for 24 hrs by agar well diffusion method; assay type: functional; details: read-out: DIZ; procedure, shortened: as §1
Bacillus subtilis [7] = assay: Antibacterial activity against Bacillus subtilis at 75 ug/ml incubated for 24 hrs by agar well diffusion method; assay type: functional; details: read-out: DIZ; procedure, shortened: as §1
Bacillus subtilis [8] = assay: Antibacterial activity against Bacillus subtilis at 100 ug/ml incubated for 24 hrs by agar well diffusion method; assay type: functional; details: read-out: DIZ; procedure, shortened: as §1
Escherichia coli [9] = assay: Antibacterial activity against Escherichia coli at 25 ug/ml incubated for 24 hrs by agar well diffusion method; assay type: functional; details: read-out: DIZ; procedure, shortened: as §1
Escherichia coli [10] = assay: Antibacterial activity against Escherichia coli at 50 ug/ml incubated for 24 hrs by agar well diffusion method; assay type: functional; details: read-out: DIZ; procedure, shortened: as §1
Escherichia coli [11] = assay: Antibacterial activity against Escherichia coli at 75 ug/ml incubated for 24 hrs by agar well diffusion method; assay type: functional; details: read-out: DIZ; procedure, shortened: as §1
Escherichia coli [12] = assay: Antibacterial activity against Escherichia coli at 100 ug/ml incubated for 24 hrs by agar well diffusion method; assay type: functional; details: read-out: DIZ; procedure, shortened: as §1
Klebsiella pneumoniae [13] = assay: Antibacterial activity against Klebsiella pneumoniae at 25 ug/ml incubated for 24 hrs by agar well diffusion method; assay type: functional; details: read-out: DIZ; procedure, shortened: as §1
Klebsiella pneumoniae [14] = assay: Antibacterial activity against Klebsiella pneumoniae at 50 ug/ml incubated for 24 hrs by agar well diffusion method; assay type: functional; details: read-out: DIZ; procedure, shortened: as §1
Klebsiella pneumoniae [15] = assay: Antibacterial activity against Klebsiella pneumoniae at 75 ug/ml incubated for 24 hrs by agar well diffusion method; assay type: functional; details: read-out: DIZ; procedure, shortened: as §1
Klebsiella pneumoniae [16] = assay: Antibacterial activity against Klebsiella pneumoniae at 100 ug/ml incubated for 24 hrs by agar well diffusion method; assay type: functional; details: read-out: DIZ; procedure, shortened: as §1
Aspergillus niger [17] = assay: Antifungal activity against Aspergillus niger at 25 ug/ml incubated for 48 hrs by agar well diffusion method; assay type: functional; details: read-out: DIZ
Procedure, shortened: (§2)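 Compounds dissolved in DMSO at 5 mg mL⁻¹ and 5–20 µL added to 6 mm wells, giving 25, 50, 75, 100 µg per well. Bavistin was the positive control and DMSO the negative control. Plates incubated at 28 °C for 48 h, then inhibition zone diameter (mm) measured. Values are means of three determinations.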

Aspergillus niger [18] = assay: Antifungal activity against Aspergillus niger at 50 ug/ml incubated for 48 hrs by agar well diffusion method; assay type: functional; details: read-out: DIZ; procedure, shortened: as §2
Aspergillus niger [19] = assay: Antifungal activity against Aspergillus niger at 75 ug/ml incubated for 48 hrs by agar well diffusion method; assay type: functional; details: read-out: DIZ; procedure, shortened: as §2
Aspergillus niger [20] = assay: Antifungal activity against Aspergillus niger at 100 ug/ml incubated for 48 hrs by agar well diffusion method; assay type: functional; details: read-out: DIZ; procedure, shortened: as §2
Candida albicans [21] = assay: Antifungal activity against Candida albicans at 25 ug/ml incubated for 48 hrs by agar well diffusion method; assay type: functional; details: read-out: DIZ; procedure, shortened: as §2
Candida albicans [22] = assay: Antifungal activity against Candida albicans at 50 ug/ml incubated for 48 hrs by agar well diffusion method; assay type: functional; details: read-out: DIZ; procedure, shortened: as §2
Candida albicans [23] = assay: Antifungal activity against Candida albicans at 75 ug/ml incubated for 48 hrs by agar well diffusion method; assay type: functional; details: read-out: DIZ; procedure, shortened: as §2
Candida albicans [24] = assay: Antifungal activity against Candida albicans at 100 ug/ml incubated for 48 hrs by agar well diffusion method; assay type: functional; details: read-out: DIZ; procedure, shortened: as §2
Fusarium oxysporum [25] = assay: Antifungal activity against Fusarium oxysporum at 25 ug/ml incubated for 48 hrs by agar well diffusion method; assay type: functional; details: for zone of inhibition at 25 µg/mL: read-out: DIZ; procedure, shortened: as §2
Fusarium oxysporum [26] = assay: Antifungal activity against Fusarium oxysporum at 50 ug/ml incubated for 48 hrs by agar well diffusion method; assay type: functional; details: for zone of inhibition at 50 µg/mL: read-out: DIZ; procedure, shortened: as §2
Fusarium oxysporum [27] = assay: Antifungal activity against Fusarium oxysporum at 75 ug/ml incubated for 48 hrs by agar well diffusion method; assay type: functional; details: for zone of inhibition at 75 µg/mL: read-out: DIZ; procedure, shortened: as §2
Fusarium oxysporum [28] = assay: Antifungal activity against Fusarium oxysporum at 100 ug/ml incubated for 48 hrs by agar well diffusion method; assay type: functional; details: for zone of inhibition at 100 µg/mL: read-out: DIZ; procedure, shortened: as §2
Erythrocyte = assay: Anti-inflammatory activity in human RBC assessed as inhibition of hypotonic solution-induced hemolysis after 10 mins by spectrophotometric method; assay type: functional, cell-based
Procedure, shortened: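 Human blood (heparinized) washed with 0.9% saline, packed cells made into a 40% v/v stock in isotonic phosphate buffer (154 mM NaCl, 10 mM sodium phosphate, pH 7.4). Stock RBC mixed with hypotonic buffer (50 mM NaCl, 10 mM phosphate, pH 7.4) plus sample at 20–100 µg mL⁻¹.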

Row | Compound | zone of inhibition at 25 µg/mL (Staphylococcus aureus [1]) | zone of inhibition at 50 µg/mL (Staphylococcus aureus [2]) | zone of inhibition at 75 µg/mL (Staphylococcus aureus [3]) | zone of inhibition at 100 µg/mL (Staphylococcus aureus [4]) | zone of inhibition at 25 µg/mL (Bacillus subtilis [5]) | zone of inhibition at 50 µg/mL (Bacillus subtilis [6]) | zone of inhibition at 75 µg/mL (Bacillus subtilis [7]) | zone of inhibition at 100 µg/mL (Bacillus subtilis [8]) | zone of inhibition at 25 µg/mL (Escherichia coli [9]) | zone of inhibition at 50 µg/mL (Escherichia coli [10]) | zone of inhibition at 75 µg/mL (Escherichia coli [11]) | zone of inhibition at 100 µg/mL (Escherichia coli [12]) | zone of inhibition at 25 µg/mL (Klebsiella pneumoniae [13]) | zone of inhibition at 50 µg/mL (Klebsiella pneumoniae [14]) | zone of inhibition at 75 µg/mL (Klebsiella pneumoniae [15]) | zone of inhibition at 100 µg/mL (Klebsiella pneumoniae [16]) | zone of inhibition at 25 µg/mL (Aspergillus niger [17]) | zone of inhibition at 50 µg/mL (Aspergillus niger [18]) | zone of inhibition at 75 µg/mL (Aspergillus niger [19]) | zone of inhibition at 100 µg/mL (Aspergillus niger [20]) | other results
1 | CC[C@H](C)[C@H](NC(=O)OC(C)(C)C)C(=O)Oc1ccc2c(=O)c3ccccc3oc2c1 | 4 mm | 10 mm | 15 mm | 19 mm | 7 mm | 11 mm | 14 mm | 19 mm | 8 mm | 12 mm | 19 mm | 22 mm | 7 mm | 14 mm | 20 mm | 25 mm | 8 mm | 12 mm | 16 mm | 20 mm | zone of inhibition at 25 µg/mL (Candida albicans [21]): 9 mm; zone of inhibition at 50 µg/mL (Candida albicans [22]): 13 mm; zone of inhibition at 75 µg/mL (Candida albicans [23]): 17 mm; zone of inhibition at 100 µg/mL (Candida albicans [24]): 22 mm; diameter of the inhibition zone (DIZ) (Fusarium oxysporum [25]): inactive; diameter of the inhibition zone (DIZ) (Fusarium oxysporum [26]): inactive; diameter of the inhibition zone (DIZ) (Fusarium oxysporum [27]): inactive; diameter of the inhibition zone (DIZ) (Fusarium oxysporum [28]): inactive; IC50 (Erythrocyte): 60 µg/mL (≈ 141 µM)
2 | Cl.N[C@@H](CS)C(=O)Oc1ccc2c(=O)c3ccccc3oc2c1 | 20 mm | 29 mm | 35 mm | 39 mm | 19 mm | 26 mm | 31 mm | 34 mm | 19 mm | 28 mm | 34 mm | 39 mm | 15 mm | 23 mm | 30 mm | 37 mm | 19 mm | 27 mm | 32 mm | 37 mm | zone of inhibition at 25 µg/mL (Candida albicans [21]): 17 mm; zone of inhibition at 50 µg/mL (Candida albicans [22]): 26 mm; zone of inhibition at 75 µg/mL (Candida albicans [23]): 35 mm; zone of inhibition at 100 µg/mL (Candida albicans [24]): 40 mm; zone of inhibition at 25 µg/mL (Fusarium oxysporum [25]): 20 mm; zone of inhibition at 50 µg/mL (Fusarium oxysporum [26]): 28 mm; zone of inhibition at 75 µg/mL (Fusarium oxysporum [27]): 33 mm; zone of inhibition at 100 µg/mL (Fusarium oxysporum [28]): 39 mm; IC50 (Erythrocyte): 30 µg/mL
3 | CC(C)C[C@H](NC(=O)OC(C)(C)C)C(=O)Oc1ccc2c(=O)c3ccccc3oc2c1 | 7 mm | 13 mm | 17 mm | 22 mm | 11 mm | 16 mm | 20 mm | 24 mm | 4 mm | 10 mm | 17 mm | 21 mm | 8 mm | 11 mm | 14 mm | 20 mm | 10 mm | 15 mm | 18 mm | 22 mm | zone of inhibition at 25 µg/mL (Candida albicans [21]): 8 mm; zone of inhibition at 50 µg/mL (Candida albicans [22]): 11 mm; zone of inhibition at 75 µg/mL (Candida albicans [23]): 16 mm; zone of inhibition at 100 µg/mL (Candida albicans [24]): 20 mm; zone of inhibition at 25 µg/mL (Fusarium oxysporum [25]): 10 mm; zone of inhibition at 50 µg/mL (Fusarium oxysporum [26]): 12 mm; zone of inhibition at 75 µg/mL (Fusarium oxysporum [27]): 15 mm; zone of inhibition at 100 µg/mL (Fusarium oxysporum [28]): 19 mm; IC50 (Erythrocyte): 64 µg/mL (≈ 150 µM)

From ChEMBL document CHEMBL4261538, “Synthesis and molecular docking studies of xanthone attached amino acids as potential antimicrobial and anti-inflammatory agents” (Medchemcomm, 2017)
